Test [1] concerns Rattus norvegicus. As to the kind of experiment: Progestational activity in 9-day old pregnant bilateral ovariectomized Sprague-Dawley albino rat assessed as viable fetus at 0.055 to 0.11 mg, sc for 3 days beginning 3 hrs prior to overiectomy measured on day 12 in presence of 17beta-estradiol. In kind it is functional, organism-based. An outline of the steps:
(§1)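 Albino rats (Holtzman), 9 days pregnant and weighing 275–305 g, were used in groups of five. They received subcutaneous steroid in 0.2 mL sesame oil together with 17β-estradiol, 3 h before bilateral ovariectomy. Injections were repeated every 12 h for 3 days. On day 12 the animals were killed, opened by a ventral longitudinal incision, and the intact uteri removed to examine the fetuses.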

Test [2] deals with Rattus norvegicus. As to the kind of experiment: Progestational activity in 9-day old pregnant bilateral ovariectomized Sprague-Dawley albino rat assessed as viable fetus at 1 mg, sc for 3 days beginning 3 hrs prior to overiectomy measured on day 12 in presence of 17beta-estradiol. In kind it is functional, organism-based. An outline of the steps: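 Groups of five 9-day-pregnant albino rats (275–305 g) received sc injections in 0.2 mL sesame oil together with 17β-estradiol (0.1×10^-3 mg), starting 3 h before bilateral ovariectomy. Injections were repeated every 12 h for 3 days. On day 12 the animals were sacrificed and opened by longitudinal ventral incision, and the intact uteri were removed to examine the fetuses.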

Test [3] addresses 3-alpha-(or 20-beta)-hydroxysteroid dehydrogenase (Streptomyces exfoliatus) (UniProt P19992). The experiment in a line: Inhibition of 20beta-hydroxy steroid dehydrogenase in Streptomyces hydrogenans assessed as half life of enzyme inactivation at 50 uM. In a few lines:
(§2)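 20β-Hydroxy steroid dehydrogenase from Streptomyces hydrogenans (4.2×10^-7 M) in 0.05 M phosphate buffer, pH 7.0, with 15% glycerol, was incubated with the bromoacetate steroid at 5×10^-5 M at 25 °C. Remaining activity was followed over time as NADH-dependent cortisone reduction to assess time-dependent, irreversible inactivation. The inactivation half-life was taken from the rate of activity loss.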

Test [4] has the same target. The experiment in a line: Time-dependent inhibition of 20beta-hydroxy steroid dehydrogenase in Streptomyces hydrogenans assessed as inhibition of […] at 50 uM. In a few lines:
as §2

The target is the same in test [5]. The experiment in a line: Irreversible inhibition of 20beta-hydroxy steroid dehydrogenase in Streptomyces hydrogenans assessed as inhibition of […] at 50 uM. In a few lines: as §2
For test [6], the system named is Rattus norvegicus. As to the kind of experiment: Termination of pregnancy in intact rat assessed as fetal resorption administered into uterine lumen on day 7 measured on day 14. The class given is functional, organism-based.
The subject of test [7] is Rattus norvegicus. As to the kind of experiment: Progestational activity in 9-day old pregnant bilateral ovariectomized Sprague-Dawley albino rat assessed as viable fetus at 0.074 to 0.15 mg, sc for 3 days beginning 3 hrs prior to overiectomy measured on day 12 in presence of 17beta-estradiol. In kind it is functional, organism-based. An outline of the steps: as §1
In test [8] the test system is Rattus norvegicus. As to the kind of experiment: Progestational activity in 9-day old pregnant bilateral ovariectomized Sprague-Dawley albino rat assessed as unresorbed fetus at 0.074 mg, sc for 2 days beginning 3 hrs prior to overiectomy measured on day 12 in presence of 17beta-estradiol. The class given is functional, organism-based. An outline of the steps: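 Pregnant albino rats (Holtzman, day 9, 275–305 g) were used in a group of five. They received a subcutaneous steroid/17β-estradiol mixture in 0.2 mL sesame oil 3 h before bilateral ovariectomy and a second injection 12 h later, with nothing given afterwards. On day 12 the rats were sacrificed and autopsied, and the intact uteri removed to score the fetuses.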

Activity calls are given as the source filed them. The rule behind the calls is not given here.

3-alpha-(or 20-beta)-hydroxysteroid dehydrogenase (Streptomyces exfoliatus), sequence (P19992 whole entry): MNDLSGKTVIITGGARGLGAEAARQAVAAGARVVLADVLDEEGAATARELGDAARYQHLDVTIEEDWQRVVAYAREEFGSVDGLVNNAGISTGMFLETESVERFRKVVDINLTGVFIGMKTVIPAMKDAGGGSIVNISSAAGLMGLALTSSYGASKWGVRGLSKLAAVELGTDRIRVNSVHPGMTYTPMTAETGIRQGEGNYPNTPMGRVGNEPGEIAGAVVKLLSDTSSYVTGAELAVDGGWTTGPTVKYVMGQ

On to `CC(=O)O[C@]1(C(C)=O)CC[C@H]2[C@@H]3C[C@H](C)C4=CC(=O)CC[C@]4(C)[C@H]3CC[C@@]21C`, for which, in test [1], the result was Active.
As to `CC(=O)[C@H]1CC[C@H]2[C@@H]3CCC4=CC(=O)CC[C@]4(C)[C@H]3CC[C@]12C`, the result in test [2] was Active.
For `CC(=O)[C@@]1(OC(=O)CBr)CC[C@H]2[C@@H]3C[C@H](C)C4=CC(=O)CC[C@]4(C)[C@H]3CC[C@@]21C`, the T1/2 in test [3] is 15 h. Moreover, the inhibition entry in test [4] and in test [5] was “Active” in each case. The result in test [6] was inactive. Further, the result in test [7] and in test [8] was Active.
As for `CC(=O)[C@H]1[C@H](OC(=O)CBr)C[C@H]2[C@@H]3CCC4=CC(=O)CC[C@]4(C)[C@H]3CC[C@@]21C`, in test [3], the T1/2 worked out at 4 h. Further, the outcome in test [6] was Active.
Turning to `CC(=O)[C@H]1CC[C@H]2[C@@H]3CCC4=CC(=O)CC[C@]4(C)[C@H]3[C@H](OC(=O)CBr)C[C@]12C`, the result in test [6] was Active.
Consider `C[C@]12CC[C@H]3[C@@H](CCC4=CC(=O)CC[C@@H]43)[C@@H]1CC[C@@H]2OC(=O)CBr`, for which the outcome in test [6] was Active.

(Values after ChEMBL document CHEMBL3243994, “Synthesis of medroxyprogesterone bromoacetate for affinity labeling” (J Med Chem, 1977).)
